{
  "source": "ChEMBL document CHEMBL5325511",
  "about": "“Discovery of N-(4-(Aminomethyl)phenyl)-5-methylpyrimidin-2-amine Derivatives as Potent and Selective JAK2 Inhibitors” (ACS Med Chem Lett, 2023)",
  "key": {"[1]": {"assay": "Oral bioavailability in Sprague-Dawley rat at 5 mg/kg measured upto 24 hrs by LC-MS/MS analysis", "type": "ADME, organism-based", "conditions": "in vivo", "method_in_brief": "(§1)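 Sprague–Dawley rats, n = 5 per group, dosed at 5 mg/kg as a solution in 2% ethanol and 1% Tween 80, pH 5.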"}, "[2]": {"target": "Non-receptor tyrosine-protein kinase TYK2 (Homo sapiens, UniProt P29597)", "sequence (P29597 whole entry)": "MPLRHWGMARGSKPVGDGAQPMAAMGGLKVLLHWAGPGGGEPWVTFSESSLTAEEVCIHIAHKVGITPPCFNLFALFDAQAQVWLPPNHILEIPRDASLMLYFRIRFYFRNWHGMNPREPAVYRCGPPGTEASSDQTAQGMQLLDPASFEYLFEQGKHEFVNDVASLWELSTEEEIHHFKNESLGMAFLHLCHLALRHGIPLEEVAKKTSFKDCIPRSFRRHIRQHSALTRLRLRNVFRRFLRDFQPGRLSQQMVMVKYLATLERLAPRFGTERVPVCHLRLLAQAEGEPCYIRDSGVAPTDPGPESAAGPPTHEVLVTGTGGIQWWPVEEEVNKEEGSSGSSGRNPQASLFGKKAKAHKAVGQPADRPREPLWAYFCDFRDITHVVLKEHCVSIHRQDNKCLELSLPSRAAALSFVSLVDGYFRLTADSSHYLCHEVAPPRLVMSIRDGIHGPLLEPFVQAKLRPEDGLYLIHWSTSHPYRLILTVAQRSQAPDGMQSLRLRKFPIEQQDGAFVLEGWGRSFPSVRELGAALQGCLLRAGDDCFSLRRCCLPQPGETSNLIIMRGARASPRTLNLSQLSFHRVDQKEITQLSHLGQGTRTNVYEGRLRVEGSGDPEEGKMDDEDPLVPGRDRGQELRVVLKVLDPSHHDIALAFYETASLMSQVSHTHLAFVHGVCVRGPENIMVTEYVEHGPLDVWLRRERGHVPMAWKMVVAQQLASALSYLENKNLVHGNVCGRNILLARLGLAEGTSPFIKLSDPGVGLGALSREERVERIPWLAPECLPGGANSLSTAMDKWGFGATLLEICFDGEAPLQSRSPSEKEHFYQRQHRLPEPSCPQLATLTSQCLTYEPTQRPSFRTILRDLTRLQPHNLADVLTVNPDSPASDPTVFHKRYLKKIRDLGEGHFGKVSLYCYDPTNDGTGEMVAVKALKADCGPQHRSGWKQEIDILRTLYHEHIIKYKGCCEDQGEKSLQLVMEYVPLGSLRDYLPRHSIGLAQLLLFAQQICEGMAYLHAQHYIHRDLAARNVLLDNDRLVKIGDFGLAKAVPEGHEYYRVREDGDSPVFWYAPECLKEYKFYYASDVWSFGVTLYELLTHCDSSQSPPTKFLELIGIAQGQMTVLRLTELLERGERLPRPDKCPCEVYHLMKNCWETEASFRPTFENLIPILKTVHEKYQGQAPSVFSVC", "assay": "Inhibition of TYK2 (unknown origin) in presence of Mg/ATP mixture by [gamma p33]-ATP based radiometric assay"}, "[3]": {"assay": "Tmax in Sprague-Dawley rat at 5 mg/kg, po measured upto 24 hrs by LC-MS/MS analysis", "type": "ADME, organism-based", "conditions": "in vivo, po, 5 mg/kg, 24 h", "method_in_brief": "as §1"}, "[4]": {"assay": "Clearance in Sprague-Dawley rat at 5 mg/kg, po measured upto 24 hrs by LC-MS/MS analysis", "type": "ADME, organism-based", "conditions": "in vivo", "method_in_brief": "(§2)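 Sprague–Dawley rats, n = 5, dosed at 5 mg/kg as a solution in 2% ethanol and 1% Tween 80, pH 5.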"}, "BaF3 [5]": {"tested_on": "BaF3", "assay": "Inhibition of JAK2/STAT signaling pathway in mouse BaF3 cells harbouring JAK2 V617F mutant assessed as reduction in STAT5 phosphorylation by Western blot analysis", "type": "cell-based", "conditions": "dose 10-1000 nM", "method_in_brief": "(§3)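 Ba/F3 JAK2V617F cells treated with compound at increasing concentrations. Phosphorylation levels of JAK2, STAT3, STAT5 and AKT assessed by Western blot.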"}, "BaF3 [6]": {"tested_on": "BaF3", "assay": "Inhibition of JAK2/STAT signaling pathway in mouse BaF3 cells harbouring JAK2 V617F mutant assessed as reduction in JAK2 phosphorylation by Western blot analysis", "type": "cell-based", "conditions": "dose 10-1000 nM", "method_in_brief": "as §3"}, "[7]": {"assay": "AUC(0 to t) in Sprague-Dawley rat at 5 mg/kg, po measured upto 24 hrs by LC-MS/MS analysis", "type": "ADME, organism-based", "design": "time < 24 hrs, dose 5 mg/kg, route po", "conditions": "in vivo", "method_in_brief": "as §2"}},
  "data": [
    {"smiles": "C=CS(=O)(=O)NCc1ccc(Nc2ncc(C)c(-c3cnn(C(C)C)c3)n2)cc1", "values": [
      {"measurement": "bioavailability", "setting": "[1]", "value": 41.1, "unit": "%"},
      {"measurement": "IC50", "setting": "[2]", "value": 206, "unit": "nM"},
      {"measurement": "Tmax", "setting": "[3]", "value": 1.4, "unit": "h"},
      {"measurement": "CL", "setting": "[4]", "value": 295, "unit": "mL/min/kg"},
      {"measurement": "inhibition", "setting": "BaF3 [5]", "value": "Dose-Dependent Effect"},
      {"measurement": "inhibition", "setting": "BaF3 [6]", "value": "Dose-Dependent Effect"},
      {"measurement": "AUCt", "setting": "[7]", "value": 3517.9, "unit": "ng·h/mL"}
    ]}
  ]
}
